Measurements: PubChem BioAssay AID624077 (The Scripps Research Institute Molecular Screening Center, 2012)

Target: Monoacylglycerol lipase ABHD6 (Mus musculus) (UniProt Q8R2Y0)
Test: oral in vivo ABHD6 inhibition in mouse liver, late-stage follow-up, in vivo study for DAGLb inhibitor project, gel-based competitive ABPP, fluorescence, powder samples (AID 624077)
Details: C57BL mice oral dosing, stronger effect = higher value
Procedure, shortened: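 System: liver membrane fraction from orally dosed C57BL mice, ABHD6 target; Amount: membranes 1 mg/mL; Timing: 4 h oral dose-to-liver-harvest, 30 min 37 °C probe labelling; Compound dosing: oral 10, 5, 1 mg/kg; Measured by: in-gel fluorescence after SDS-PAGE; Benchmarks: high control vehicle-treated liver, low control blank-gel background.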

[1] = measured here: ABHD6 inhibition at 1 mg/kg
[2] = measured here: ABHD6 inhibition at 5 mg/kg

Sequence of Monoacylglycerol lipase ABHD6 (Mus musculus) (Q8R2Y0 whole entry, looked up): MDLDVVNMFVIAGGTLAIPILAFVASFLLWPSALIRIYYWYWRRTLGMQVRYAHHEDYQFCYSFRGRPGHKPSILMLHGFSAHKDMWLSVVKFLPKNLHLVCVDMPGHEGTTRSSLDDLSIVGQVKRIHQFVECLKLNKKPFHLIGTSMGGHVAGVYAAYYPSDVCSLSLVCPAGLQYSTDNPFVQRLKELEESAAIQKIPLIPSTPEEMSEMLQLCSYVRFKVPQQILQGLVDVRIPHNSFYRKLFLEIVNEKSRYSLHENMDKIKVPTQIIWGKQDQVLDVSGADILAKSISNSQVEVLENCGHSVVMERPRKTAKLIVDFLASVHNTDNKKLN

Work on O=C(N1CCCCC1Cc1ccccc1)n1cc(-c2ccc(-c3ccccc3)cc2)nn1 (centres undefined) yielded an inhibition of 100%, an inhibition [1] of 100% and an inhibition [2] of 100%.

Compound COc1ccccc1-c1ccc(-c2cn(C(=O)N3CCCCC3Cc3ccccc3)nn2)cc1 (centres undefined) has an inhibition of 100%, an inhibition [1] of 90% and an inhibition [2] of 100%.

COc1ccc(-c2ccc(-c3cn(C(=O)N4CCCCC4c4ccccc4)nn3)cc2)cc1 (centres undefined) was tested, and the inhibition was 100%, the inhibition [1] was 70% and the inhibition [2] was 80%.
